Data set [1] concerns HEK293T. Kind of data set: Antagonist activity against GPR65 F242A mutant (unknown origin) transfected in human HEK293T cells incubated for 15 mins by luminescence counter analysis. The data set is classed as cell-based. Conditions: filed as antagonist. The method in brief: (§1)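 GloSensor split-luciferase cAMP assay. HEK293-T cells transiently co-transfected with GPR65 (wild type or the D153A, R187L, F242A or Y272A mutant) and GloSensor 7A reporter. Cells plated in DMEM with 1% dialyzed FBS for at least 6 h, then loaded with luciferin (4 mM, in drug buffer pH 8.4) for 90 min at 37°C. Compounds added at set pH in HBSS with 10 mM HEPES/10 mM MES, with TAPS for higher pH. Luminescence read after about 20 min at room temperature. Data normalized to buffer basal and fitted to a 4-parameter logistic.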

Data set [2] in a line: Antagonist activity against GPR65 D153A mutant (unknown origin) transfected in human HEK293T cells incubated for 15 mins by luminescence counter analysis relative to control. Particulars: HEK-293T, 0.25 h, condition central nervous system disease. In short, it runs like this: as §1
The test system of data set [3] is HEK293T. Kind of data set: Antagonist activity against GPR65 Y272A mutant (unknown origin) transfected in human HEK293T cells incubated for 15 mins by luminescence counter analysis. The data set is classed as cell-based. Conditions: filed as antagonist. In short, it runs like this: as §1
Data set [4] is described as follows: Antagonist activity against GPR65 D153A mutant (unknown origin) transfected in human HEK293T cells incubated for 15 mins by luminescence counter analysis. The class given is cell-based. Conditions: HEK-293T, 0.25 h. The method in brief: as §1
The target in data set [5] is T1, G-protein coupled receptor 65 (Homo sapiens, UniProt Q8IYL9). Kind of data set: Antagonist activity against GPR65 (unknown origin) transfected in human HEK293T cells incubated for 15 mins by luminescence counter analysis relative to control. The data set is classed as functional, cell-based. The method in brief: as §1
For data set [6], the system named is HEK293T. Kind of data set: Antagonist activity against GPR65 R187L mutant (unknown origin) transfected in human HEK293T cells incubated for 15 mins by luminescence counter analysis. The data set is classed as cell-based. Conditions: filed as antagonist. In short, it runs like this:
as §1

Data set [7] addresses T1, G-protein coupled receptor 65. Kind of data set: Agonist activity against GPR65 (unknown origin) transfected in human HEK293T cells incubated for 15 mins by luminescence counter analysis. Conditions: filed as agonist. The class given is functional, cell-based. In short, it runs like this:
as §1

Data set [8] shares this target. Kind of data set: Antagonist activity against GPR65 (unknown origin) transfected in human HEK293T cells incubated for 15 mins by luminescence counter analysis. The data set is classed as functional, cell-based. In short, it runs like this: as §1
The nature of data set [9]: Positive allosteric modulator activity at GPR68 E160K mutant transfected in human HEK293T cells assessed as proton-mediated calcium release at 10 uM incubated for 10 mins by Fluo-4 Direct calcium dye based FLIPR assay (reference value: 6.79 +/- 0.02). The data set is classed as cell-based. Particulars: HEK-293T.
A short description of data set [10]: Toxicity in C57BL/6 mouse assessed as cued memory retrieval by Morris water maze test. Conditions: in vivo.
The target in data set [11] is T2, G-protein coupled receptor 68 (Homo sapiens, UniProt Q15743). Kind of data set: Positive allosteric modulator activity at GPR68 expressed in human HEK293T cells assessed as proton-mediated calcium release at 10 uM incubated for 10 mins by Fluo-4 Direct calcium dye based FLIPR assay (reference value: 1.30 %). The data set is classed as functional, cell-based.
The target in data set [12] is C-X-C chemokine receptor type 4 (Homo sapiens) (UniProt P61073). Kind of data set: Antagonist activity against CXCR4 receptor (unknown origin) transfected in human HEK293T cells at 10 uM incubated for 15 mins in presence of AMD3100 by luminescence counter analysis. The class given is functional, cell-based. The method in brief:
(§2)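 HEK293-T cells transiently transfected with CXCR4 and the GloSensor cAMP reporter, plated in DMEM with 1% dialyzed FBS. Test compound at 10 μM in 20 mM HEPES/HBSS, pH 7.4, 15 min at room temperature. Agonist mode: luciferin (4 mM final) plus 200 nM isoproterenol added, 20 min. Antagonist mode: compound 10 min, then reference agonist at EC80 for 10 min, then luciferin/isoproterenol. Luminescence read. CXCL12 (1 or 3 μM) is the agonist control and AMD3100 (10 μM) the antagonist control. n=2.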

Data set [13] in a line: Positive allosteric modulator activity at GPR68 E160Q mutant transfected in human HEK293T cells assessed as proton-mediated calcium release at 10 uM incubated for 10 mins by Fluo-4 Direct calcium dye based FLIPR assay (reference value: 1.25 +/- 0.01 %). Conditions: HEK-293T, condition central nervous system disease.
Data set [14] deals with C-X-C chemokine receptor type 4 (Homo sapiens) (UniProt P61073). Kind of data set: Agonist activity against CXCR4 receptor (unknown origin) transfected in human HEK293T cells at 10 uM incubated for 15 mins in presence of CXCL12 by luminescence counter analysis. The class given is functional, cell-based. The method in brief: as §2
Data set [15] in a line: Positive allosteric modulator activity at GPR68 H269F mutant transfected in human HEK293T cells assessed as proton-mediated calcium release at 10 uM incubated for 10 mins by Fluo-4 Direct calcium dye based FLIPR assay (reference value: 6.44 +/- 0.02). The class given is cell-based. Particulars: HEK-293T.
Data set [16] is described as follows: Positive allosteric modulator activity at GPR68 R189L mutant transfected in human HEK293T cells assessed as proton-mediated calcium release at 10 uM incubated for 10 mins by Fluo-4 Direct calcium dye based FLIPR assay (reference value: 1.42 +/- 0.01 %). Conditions: HEK-293T, condition central nervous system disease.
For data set [17], the target named is T2, G-protein coupled receptor 68. Kind of data set: Positive allosteric modulator activity at GPR68 expressed in human HEK293T cells assessed as cAMP production in presence of H+ proton by Split-luciferase based luminescence counter analysis (reference value: 6.53 to 6.72). The data set is classed as functional, cell-based. A general note: Cyclic AMP is a second messenger, typically raised through Gs and lowered through Gi signalling.

The species entered for data set [18] is Mus musculus. Kind of data set: […] activity against GPR68 knockout C57BL/6 mouse assessed as contextual memory retrieval. The class given is functional, organism-based. In short, it runs like this:
(§3)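 Fear conditioning in wild-type and GPR68 KO C57BL/6J congenic mice. Training was 8 min: 3 pairings of a 30-s, 90 dB, 5 kHz tone with a 2-s, 0.6 mA foot shock. Context freezing scored at 24 h over 5 min; cue test at 48 h over 6 min. Freezing defined as no movement for 0.5 s. Compound 10 mg/kg in 10% Tween 80 or saline, 30 min before training. n=6–8 per group. Two-way ANOVA with Bonferroni post-hoc test.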

Data set [19] can be described thus: Toxicity in C57BL/6 mouse assessed as improvement in cue memory at 10 to 30 mg/kg administered for 30 mins by Morris water maze test. The class given is organism-based. Conditions: in vivo, 0.5 h, dose 10-30 mg/kg.
Data set [20] in a line: Toxicity in C57BL/6 mouse assessed as improvement in learning and spatial memory at 10 mg/kg administered for 30 mins by hidden platform test. The data set is classed as organism-based. Conditions: in vivo, 0.5 h.
Data set [21] is filed under the species Mus musculus. Kind of data set: Antipsychotic activity against GPR68 knockout C57BL/6 mouse assessed as cued memory retrieval by Morris water maze test. The data set is classed as functional, organism-based.
Data set [22] is described as follows: Positive allosteric modulator activity at GPR68 R189M mutant transfected in human HEK293T cells assessed as proton-mediated calcium release at 10 uM incubated for 10 mins by Fluo-4 Direct calcium dye based FLIPR assay (reference value: 1.43 +/- 0.01 %). Conditions: HEK-293T, condition central nervous system disease.
Data set [23] is described as follows: Positive allosteric modulator activity at GPR68 R189L mutant transfected in human HEK293T cells assessed as proton-mediated calcium release at 10 uM incubated for 10 mins by Fluo-4 Direct calcium dye based FLIPR assay (reference value: 6.85 +/- 0.02). Particulars: HEK-293T. The class given is cell-based.
Data set [24] is described as follows: Positive allosteric modulator activity at GPR68 E160Q mutant transfected in human HEK293T cells assessed as proton-mediated calcium release at 10 uM incubated for 10 mins by Fluo-4 Direct calcium dye based FLIPR assay (reference value: 6.86 +/- 0.04). The data set is classed as cell-based. Conditions: HEK-293T.
The nature of data set [25]: Toxicity in C57BL/6 mouse assessed as decreased contextual memory retrieval. Particulars: in vivo. In short, it runs like this: as §3
The nature of data set [26]: Positive allosteric modulator activity at GPR68 H269F mutant transfected in human HEK293T cells assessed as proton-mediated calcium release at 10 uM incubated for 10 mins by Fluo-4 Direct calcium dye based FLIPR assay (reference value: 1.57 +/- 0.01 %). Particulars: HEK-293T, condition central nervous system disease.
Data set [27] in a line: Toxicity in C57BL/6 mouse assessed as improvement in learning and spatial memory at 30 mg/kg administered for 30 mins by hidden platform test. Conditions: in vivo, 0.5 h. The class given is organism-based.
Data set [28] is described as follows: Positive allosteric modulator activity at GPR68 R189M mutant transfected in human HEK293T cells assessed as proton-mediated calcium release at 10 uM incubated for 10 mins by Fluo-4 Direct calcium dye based FLIPR assay (reference value: 6.77 +/- 0.01). The class given is cell-based. Particulars: HEK-293T.
For data set [29], the target named is T2, G-protein coupled receptor 68. Kind of data set: Positive allosteric modulator activity at GPR68 expressed in human HEK293T cells assessed as cAMP production in presence of H+ proton by Split-luciferase based luminescence counter analysis (reference value: 26.4 to 43.8 %). The data set is classed as functional, cell-based. Particulars: filed as positive allosteric modulator. The method in brief: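 Proton concentration-response of GPR68 (wild type or E160A/K/Q, R189L/M, H269F mutants) in transiently transfected HEK293-T cells. Read-out: GloSensor cAMP, with luciferin loading 90 min at 37°C at pH 8.4. Run with and without increasing modulator concentrations; 20 min at room temperature before luminescence. Proton KA fixed to the proton EC50 without modulator. KB, τA, α, β fitted globally with an operational allosteric model. n=4.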

A short description of data set [30]: Toxicity in C57BL/6 mouse assessed as improvement in contextual memory at 10 to 30 mg/kg administered for 30 mins. The data set is classed as organism-based. Particulars: in vivo, 0.5 h, dose 10-30 mg/kg.
Data set [31] concerns the target T2, G-protein coupled receptor 68. Kind of data set: Positive allosteric modulator activity at GPR68 expressed in human HEK293T cells assessed as proton-mediated phosphatidylinositol hydrolysis on pH 8.4 at 10 uM incubated for 20 mins by TriLuxMicroBeta counter analysis. The data set is classed as functional, cell-based. The method in brief:
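GPR68-transfected HEK293-T cells labeled overnight with 3H-inositol (1 μCi/well) in inositol-free DMEM with 5% dialyzed FBS. Treated for 20 min at pH 8.4 in HBSS with 10 mM HEPES, 10 mM MES and 20 mM LiCl, compound at 10 μM. Extracted with 50 mM ice-cold formic acid, 30 min at 4°C. Captured on YSi beads and counted (cpm/well). n=3. 4-parameter logistic fit.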

A short description of data set [32]: Positive allosteric modulator activity at GPR68 E160K mutant transfected in human HEK293T cells assessed as proton-mediated calcium release at 10 uM incubated for 10 mins by Fluo-4 Direct calcium dye based FLIPR assay (reference value: 1.38 +/- 0.01 %). Conditions: HEK-293T, condition central nervous system disease.

The structures appear in SMILES notation. The source made the active and inactive calls.

The results in this text go back to ChEMBL document CHEMBL5661984, “Allosteric ligands for the pharmacologically dark receptors GPR68 and GPR65” (Nature, 2015).

T1 sequence (Q8IYL9 whole entry): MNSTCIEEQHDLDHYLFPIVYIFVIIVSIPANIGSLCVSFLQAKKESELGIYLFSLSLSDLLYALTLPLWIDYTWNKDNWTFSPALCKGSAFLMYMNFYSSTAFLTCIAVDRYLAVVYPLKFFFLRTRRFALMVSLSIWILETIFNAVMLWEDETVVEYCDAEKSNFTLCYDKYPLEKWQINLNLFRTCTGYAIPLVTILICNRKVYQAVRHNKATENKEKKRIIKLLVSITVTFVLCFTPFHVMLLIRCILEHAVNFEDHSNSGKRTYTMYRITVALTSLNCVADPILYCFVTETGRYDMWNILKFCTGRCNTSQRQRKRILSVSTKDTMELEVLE
T2 sequence (Q15743 whole entry): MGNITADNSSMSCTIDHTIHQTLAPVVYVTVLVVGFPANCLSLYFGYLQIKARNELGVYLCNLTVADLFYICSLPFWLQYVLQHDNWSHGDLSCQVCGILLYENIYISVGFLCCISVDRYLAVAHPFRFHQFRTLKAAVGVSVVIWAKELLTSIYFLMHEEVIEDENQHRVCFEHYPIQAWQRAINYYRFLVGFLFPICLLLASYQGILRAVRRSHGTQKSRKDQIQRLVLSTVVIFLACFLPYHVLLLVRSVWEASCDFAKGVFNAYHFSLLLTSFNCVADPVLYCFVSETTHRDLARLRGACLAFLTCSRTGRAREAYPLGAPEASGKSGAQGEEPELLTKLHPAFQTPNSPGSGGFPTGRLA
C-X-C chemokine receptor type 4 (Homo sapiens), sequence (P61073 whole entry): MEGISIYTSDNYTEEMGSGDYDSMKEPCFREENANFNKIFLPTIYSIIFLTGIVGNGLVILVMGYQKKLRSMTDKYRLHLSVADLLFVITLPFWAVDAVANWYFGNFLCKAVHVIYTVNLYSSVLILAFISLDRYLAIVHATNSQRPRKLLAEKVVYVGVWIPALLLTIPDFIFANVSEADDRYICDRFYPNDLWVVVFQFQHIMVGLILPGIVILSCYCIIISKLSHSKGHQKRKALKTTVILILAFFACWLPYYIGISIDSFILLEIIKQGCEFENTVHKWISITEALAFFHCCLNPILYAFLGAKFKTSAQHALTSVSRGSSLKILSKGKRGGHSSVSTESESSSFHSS

As a reminder, the Emax is the size of the effect at its maximum, as opposed to the concentration needed. For orientation: EC50 means the concentration needed to bring the measured effect to its halfway point. As for `CN1N=C(SCc2ccc(Cl)cc2Cl)Sc2c1cnn(C)c2=O`, the result (in the data set with HEK293T [1]; in the data set with HEK293T [3]; with HEK293T [6]; in data set [7]) was Active. The maximal response (Emax) in [2] stood at 8.1%; in [5] it was 7.6%. In addition, the figures for the EC50 in [4] and in [8] were 1290 nM and 7760 nM, respectively.
Take `Nc1nc(NCc2ccccc2)nc(-c2cccc(CO)c2)n1` [ZINC32547799]: the EC50 in data set [9] was 158 nM; in [15], 339 nM; in data set [17] it was 158 nM; in [23], 129 nM; in data set [24], 234 nM; in data set [28] it was 186 nM. Besides, the Activity entry in [10] is “Non-Toxic”; in data set [19], “Non-Toxic”; in [20] it was “Non-Toxic”; in data set [25], “Non-Toxic”; in data set [27], “Toxic”; in data set [30], “Non-Toxic”. Also, the Emax in [11] was determined as 1.33%; in data set [29], 43.1%. Moreover, the outcome (in data set [12]; in data set [14]; in the data set filed under Mus musculus [18]; in the data set listed under Mus musculus [21]; in [31]) was inactive. Further, the Emax at 10 µM worked out at 1.21% in data set [13]; 1.36% in data set [16]; 1.35% in data set [22]; 1.52% in [26]; 1.38% in [32].
